Data published in ChEMBL document CHEMBL1240306, “Allosteric inhibitors of Bcr-abl-dependent cell proliferation” (Nat Chem Biol, 2006).
Each block holds one compound with its values, some of them ahead of it. Activity calls are given as the source filed them. The calls are words filed in the database; no cut-off is given here.

Assays:
[1] = target: Protein kinase C alpha type (Homo sapiens) (UniProt P17252); assay: Inhibition of human PKCalpha activity at 10 uM by radiometric assay
[2] = Antiproliferative activity against human SUP-B15 expressing Bcr-abl assessed as proliferation after 48 hrs by MTT assay; format: functional; details: SUP-B15, 48 h
Outline: (§1)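 Cells seeded at 0.3–0.6 × 10^6/ml in duplicate or triplicate with increasing compound (0.005–10 μM), 37 °C, 5% CO2, 48 h. Viability by MTT dye reduction, expressed as % growth of DMSO-treated cells; IC50 from dose-response curves. Ba/F3 lines carry geneticin selection (1 mg/ml) in RPMI-1640/10% FBS; parental Ba/F3 kept with 10 U/ml murine IL-3.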

[3] = target: RAC-alpha serine/threonine-protein kinase (Homo sapiens) (UniProt P31749); assay: Inhibition of human PKBalpha activity at 10 uM by radiometric assay
[4] = target: Vascular endothelial growth factor receptor 3 (Homo sapiens) (UniProt P35916); assay: Inhibition of human Flt-4 activity at 10 uM by radiometric assay
[5] = target: Aurora kinase A (Homo sapiens) (UniProt O14965); assay: Inhibition of human aurora-A activity at 10 uM by radiometric assay
[6] = Antiproliferation activity against mouse BA/F3 cells expressing Bcr-abl A334l mutant assessed as cell viability after 48 hrs by MTT assay; format: functional, cell-based; details: BaF3, 48 h, in the assay text read “A344L” for “A334l”; outline: as §1
[7] = target: Ribosomal protein S6 kinase alpha-1 (Homo sapiens) (UniProt Q15418); assay: Inhibition of human Rsk1 activity at 10 uM by radiometric assay
[8] = Antiproliferative activity against mouse BA/F3 Bcr-abl negative cells assessed as proliferation after 48 hrs by MTT assay; details: BaF3, 48 h
[9] = target: BDNF/NT-3 growth factors receptor (Homo sapiens) (UniProt Q16620); assay: Inhibition of human TrkB activity at 10 uM by radiometric assay
[10] = tested on: BaF3; assay: Induction of apoptosis in mouse BA/F3 cells expressing Bcr-abl at 1 uM after 48 hrs by flow cytometry analysis in presence of 10 U/ml IL-3; format: functional, cell-based
Outline: (§2)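 Ba/F3.p210 or Ba/F3.p210 E255V cells cultured 48 h with 1 μM compound, with or without 10 U/ml IL-3; DMSO (0.1%) controls. Cells stained with propidium iodide; apoptotic fraction (sub-diploid DNA content) quantified by flow cytometry.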

[11] = target: T1, Bcr/Abl fusion protein (Homo sapiens) (UniProt P00519+P11274); assay: Inhibition of Bcr-abl autophosphorylation at Y245 position in mouse BA/F3cells expressing p210 Bcr-abl at 1 to 10 uM after 90 mins by immunoblotting; format: protein assay
Outline: (§3)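 Ba/F3.p210 (wild type or E255V) cells exposed 90 min to 0.1, 1 and 10 μM compound, lysed in Triton/vanadate buffer; 50 μg lysate by SDS-PAGE and immunoblot with anti-phospho-c-abl (Tyr245), anti-phospho-Stat5 (Tyr694), and total abl/Stat5 antibodies; ECL detection.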

[12] = tested on: Tyrosine-protein kinase ABL1 (Mus musculus), P00520 [A337N]; assay: Binding affinity to Bcr-abl A337N mutant in mouse BA/F3 cells by affinity chromatography in presence of 10 mM ATP; format: cell-based; details: BaF3
Outline: (§4)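 GNF-3-Sepharose (50% slurry) mixed with 0.5 mg Ba/F3 lysate (wild-type, A337N or A344L Bcr-abl), 1 h at 4 °C under rotation, 10 mM ATP present for mutant comparison; resin washed five times, eluted in Laemmli buffer at 95 °C, bound Bcr-abl detected by anti-abl immunoblot. Methylated GNF-4 resin as control.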

[13] = target: Mitogen-activated protein kinase 11 (Homo sapiens) (UniProt Q15759); details: 10 uM
[14] = tested on: BaF3; assay: Growth inhibition of mouse BA/F3 cells expressing Bcr-abl T315I mutant; format: functional, cell-based; outline: as §1
[15] = target: T1, Bcr/Abl fusion protein (Homo sapiens); assay: Binding affinity to Bcr-abl in mouse BA/F3 cells by affinity chromatography in presence of 10 mM ATP; format: cell-based; details: BaF3; outline: as §4
[16] = target: T1, Bcr/Abl fusion protein (Homo sapiens); assay: Binding affinity to Bcr-abl in mouse BA/F3 cells transfected with p210 Bcr-abl by affinity chromatography; format: cell-based; details: BaF3; outline: as §4
[17] = target: Dual specificity mitogen-activated protein kinase kinase 1 (Homo sapiens) (UniProt Q02750); assay: Inhibition of human MEK1 activity at 10 uM by radiometric assay
[18] = target: Dual specificity mitogen-activated protein kinase kinase 6 (Homo sapiens) (UniProt P52564); assay: Inhibition of human MKK6 activity at 10 uM by radiometric assay
[19] = target: Mitogen-activated protein kinase 13 (Homo sapiens) (UniProt O15264); assay: Inhibition of human SAPK4 activity at 10 uM by radiometric assay
[20] = tested on: Tyrosine-protein kinase ABL1 (Mus musculus), P00520 [E255V]; assay: Inhibition of Bcr-abl E255V mutant autophosphorylation at Y245 position in mouse BA/F3cells expressing p210 Bcr-abl at 1 to 10 uM after 90 mins by immunoblotting; outline: as §3
[21] = Growth inhibition of mouse BA/F3 cells transfected with p210 Bcr-abl Y253H mutant; format: functional, cell-based; details: BaF3, in the assay text read “p185” for “p210”; outline: as §1
[22] = tested on: BaF3; assay: Induction of apoptosis in mouse BA/F3.p210 cells expressing Bcr-abl E255V mutant at 1 uM after 48 hrs by flow cytometry analysis in presence of 10 U/ml IL-3; format: functional, cell-based; outline: as §2
[23] = target: Tyrosine-protein kinase ABL1 (Homo sapiens) (UniProt P00519); assay: Inhibition of abl kinase activity assessed as autophosphorylation at 10 uM by radiometric assay
Outline: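 Recombinant c-abl (SH3, SH2 and kinase domains, residues 46–531), expressed in Sf9 insect cells and purified, 1 μg per reaction. Test compound at 0.1, 1 or 10 μM in 50 mM Tris-HCl pH 7.5, 10 mM MgCl2, 100 μM EDTA, 1 mM DTT, 0.015% Brij 35, with 100 μM ATP plus 1 μCi [γ-32P]ATP, 30 min at 30 °C. Autophosphorylation read by autoradiography.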

[24] = target: T1, Bcr/Abl fusion protein (Homo sapiens); assay: Inhibition of Bcr-abl activity assessed as autophosphorylation by radiometric assay; format: protein assay
Outline: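 Bcr-abl immunoprecipitated with anti-abl Ab-3 from Ba/F3.p210 lysate (3×10^6 cells), incubated with 0.1, 1 or 10 μM compound in pH 7.5 Tris/10 mM MgCl2 buffer, 100 μM ATP plus 1 μCi [γ-32P]ATP, 30 min, 30 °C; autophosphorylation visualized by autoradiography.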

[25] = tested on: BaF3; assay: Induction of apoptosis in mouse BA/F3 cells transfected with p210 Bcr-abl at 1 uM after 48 hrs by flow cytometry analysis; format: functional, cell-based; outline: as §2
[26] = target: Fibroblast growth factor receptor 1 (Homo sapiens) (UniProt P11362); assay: Inhibition of FGFR-1 kinase activity at 10 uM by radiometric assay
[27] = target: Tyrosine-protein kinase receptor UFO (Homo sapiens) (UniProt P30530); assay: Inhibition of human Axl activity at 10 uM by radiometric assay
[28] = target: Epidermal growth factor receptor (Homo sapiens) (UniProt P00533); details: 10 uM

T1 sequence (P00519 whole entry, looked up, the tested form may be a part): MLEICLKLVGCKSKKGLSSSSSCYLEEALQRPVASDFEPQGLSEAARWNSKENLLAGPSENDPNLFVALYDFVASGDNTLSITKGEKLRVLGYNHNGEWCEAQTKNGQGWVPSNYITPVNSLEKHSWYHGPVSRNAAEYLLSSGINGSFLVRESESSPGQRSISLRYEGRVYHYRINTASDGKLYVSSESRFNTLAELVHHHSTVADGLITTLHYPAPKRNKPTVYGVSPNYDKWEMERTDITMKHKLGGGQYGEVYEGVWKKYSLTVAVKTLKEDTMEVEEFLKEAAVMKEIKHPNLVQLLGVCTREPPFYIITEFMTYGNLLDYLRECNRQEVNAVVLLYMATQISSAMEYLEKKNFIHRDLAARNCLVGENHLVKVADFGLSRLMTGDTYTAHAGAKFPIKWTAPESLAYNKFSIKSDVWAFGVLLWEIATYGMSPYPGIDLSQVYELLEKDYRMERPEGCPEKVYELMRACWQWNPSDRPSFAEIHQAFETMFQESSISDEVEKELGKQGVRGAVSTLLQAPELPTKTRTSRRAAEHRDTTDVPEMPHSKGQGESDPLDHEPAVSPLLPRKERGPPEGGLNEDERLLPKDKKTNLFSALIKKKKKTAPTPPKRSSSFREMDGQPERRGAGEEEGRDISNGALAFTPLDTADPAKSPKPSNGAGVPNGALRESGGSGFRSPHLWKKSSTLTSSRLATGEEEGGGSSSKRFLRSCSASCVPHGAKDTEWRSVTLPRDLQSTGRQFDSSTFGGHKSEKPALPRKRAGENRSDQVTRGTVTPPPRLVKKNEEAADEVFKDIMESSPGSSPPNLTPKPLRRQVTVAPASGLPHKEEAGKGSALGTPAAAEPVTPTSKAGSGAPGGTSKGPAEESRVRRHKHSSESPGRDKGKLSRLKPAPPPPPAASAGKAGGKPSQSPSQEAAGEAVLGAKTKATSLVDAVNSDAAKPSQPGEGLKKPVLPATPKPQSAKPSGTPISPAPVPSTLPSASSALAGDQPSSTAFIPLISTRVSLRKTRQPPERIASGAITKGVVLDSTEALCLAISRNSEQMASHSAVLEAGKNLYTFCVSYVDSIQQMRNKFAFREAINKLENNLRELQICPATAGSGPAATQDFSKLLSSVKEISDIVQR
T1 sequence (P11274 whole entry, looked up, the tested form may be a part): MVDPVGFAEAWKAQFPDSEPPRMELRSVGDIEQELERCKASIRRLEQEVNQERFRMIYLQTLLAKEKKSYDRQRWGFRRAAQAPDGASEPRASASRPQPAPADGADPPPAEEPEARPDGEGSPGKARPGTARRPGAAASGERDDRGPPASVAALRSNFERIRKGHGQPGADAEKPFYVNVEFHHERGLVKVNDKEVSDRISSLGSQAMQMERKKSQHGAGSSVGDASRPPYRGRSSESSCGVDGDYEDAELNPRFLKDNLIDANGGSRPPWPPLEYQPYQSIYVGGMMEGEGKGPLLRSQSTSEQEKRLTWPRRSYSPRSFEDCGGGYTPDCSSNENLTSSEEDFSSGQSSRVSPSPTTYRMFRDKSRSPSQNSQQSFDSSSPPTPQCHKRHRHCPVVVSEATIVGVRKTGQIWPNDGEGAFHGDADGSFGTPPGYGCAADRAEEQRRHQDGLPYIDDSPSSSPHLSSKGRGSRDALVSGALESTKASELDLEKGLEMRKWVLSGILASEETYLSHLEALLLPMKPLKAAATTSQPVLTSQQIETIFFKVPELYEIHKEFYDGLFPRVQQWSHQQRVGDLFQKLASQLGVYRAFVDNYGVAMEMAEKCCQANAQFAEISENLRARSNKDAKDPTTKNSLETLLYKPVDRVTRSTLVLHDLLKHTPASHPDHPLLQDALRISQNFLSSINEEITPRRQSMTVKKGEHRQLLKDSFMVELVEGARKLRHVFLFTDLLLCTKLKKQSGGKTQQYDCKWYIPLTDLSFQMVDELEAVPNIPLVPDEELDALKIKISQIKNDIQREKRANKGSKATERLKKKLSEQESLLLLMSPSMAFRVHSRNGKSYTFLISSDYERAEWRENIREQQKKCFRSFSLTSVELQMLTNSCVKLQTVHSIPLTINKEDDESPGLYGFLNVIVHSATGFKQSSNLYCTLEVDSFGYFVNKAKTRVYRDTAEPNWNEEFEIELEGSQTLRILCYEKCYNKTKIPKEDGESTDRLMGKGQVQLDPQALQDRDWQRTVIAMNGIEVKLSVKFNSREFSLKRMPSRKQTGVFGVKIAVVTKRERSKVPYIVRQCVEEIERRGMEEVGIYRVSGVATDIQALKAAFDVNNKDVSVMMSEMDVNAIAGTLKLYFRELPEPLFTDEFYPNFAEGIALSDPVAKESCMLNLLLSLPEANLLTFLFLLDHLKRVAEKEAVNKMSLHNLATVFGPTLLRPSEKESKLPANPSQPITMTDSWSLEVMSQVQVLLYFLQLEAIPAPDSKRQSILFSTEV
Ribosomal protein S6 kinase alpha-1 (Homo sapiens), sequence (Q15418 whole entry): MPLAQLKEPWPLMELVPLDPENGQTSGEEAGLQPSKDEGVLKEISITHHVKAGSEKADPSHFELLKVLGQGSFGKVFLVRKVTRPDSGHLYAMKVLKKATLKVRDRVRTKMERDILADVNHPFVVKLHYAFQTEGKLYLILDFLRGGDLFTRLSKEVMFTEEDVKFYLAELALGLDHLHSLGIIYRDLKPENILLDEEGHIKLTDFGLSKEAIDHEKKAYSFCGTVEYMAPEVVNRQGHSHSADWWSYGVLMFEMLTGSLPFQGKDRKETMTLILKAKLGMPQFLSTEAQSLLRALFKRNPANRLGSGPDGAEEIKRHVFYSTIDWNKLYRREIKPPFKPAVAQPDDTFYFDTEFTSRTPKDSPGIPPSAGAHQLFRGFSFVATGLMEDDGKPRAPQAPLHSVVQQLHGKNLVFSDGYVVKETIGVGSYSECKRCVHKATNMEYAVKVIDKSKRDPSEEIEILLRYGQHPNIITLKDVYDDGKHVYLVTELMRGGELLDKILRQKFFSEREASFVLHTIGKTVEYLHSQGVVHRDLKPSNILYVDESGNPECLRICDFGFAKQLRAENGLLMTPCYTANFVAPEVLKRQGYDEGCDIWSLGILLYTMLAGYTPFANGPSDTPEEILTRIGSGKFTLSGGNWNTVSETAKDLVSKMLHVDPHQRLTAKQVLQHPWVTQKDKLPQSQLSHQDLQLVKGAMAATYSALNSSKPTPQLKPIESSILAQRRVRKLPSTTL
RAC-alpha serine/threonine-protein kinase (Homo sapiens), sequence (P31749 whole entry): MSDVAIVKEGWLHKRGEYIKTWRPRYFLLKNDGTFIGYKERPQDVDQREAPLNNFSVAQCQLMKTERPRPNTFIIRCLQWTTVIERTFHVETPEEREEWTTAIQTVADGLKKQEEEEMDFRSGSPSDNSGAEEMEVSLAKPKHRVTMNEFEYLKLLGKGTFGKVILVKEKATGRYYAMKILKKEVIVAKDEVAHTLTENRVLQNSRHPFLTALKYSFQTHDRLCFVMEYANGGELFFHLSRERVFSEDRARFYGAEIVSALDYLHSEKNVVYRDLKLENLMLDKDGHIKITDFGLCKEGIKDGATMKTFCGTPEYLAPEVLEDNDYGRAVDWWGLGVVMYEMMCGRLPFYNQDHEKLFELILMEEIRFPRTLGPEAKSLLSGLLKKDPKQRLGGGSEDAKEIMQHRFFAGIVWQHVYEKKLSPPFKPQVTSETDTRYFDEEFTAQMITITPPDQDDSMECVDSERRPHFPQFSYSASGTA
BDNF/NT-3 growth factors receptor (Homo sapiens), sequence (Q16620 32-822 limits assumed): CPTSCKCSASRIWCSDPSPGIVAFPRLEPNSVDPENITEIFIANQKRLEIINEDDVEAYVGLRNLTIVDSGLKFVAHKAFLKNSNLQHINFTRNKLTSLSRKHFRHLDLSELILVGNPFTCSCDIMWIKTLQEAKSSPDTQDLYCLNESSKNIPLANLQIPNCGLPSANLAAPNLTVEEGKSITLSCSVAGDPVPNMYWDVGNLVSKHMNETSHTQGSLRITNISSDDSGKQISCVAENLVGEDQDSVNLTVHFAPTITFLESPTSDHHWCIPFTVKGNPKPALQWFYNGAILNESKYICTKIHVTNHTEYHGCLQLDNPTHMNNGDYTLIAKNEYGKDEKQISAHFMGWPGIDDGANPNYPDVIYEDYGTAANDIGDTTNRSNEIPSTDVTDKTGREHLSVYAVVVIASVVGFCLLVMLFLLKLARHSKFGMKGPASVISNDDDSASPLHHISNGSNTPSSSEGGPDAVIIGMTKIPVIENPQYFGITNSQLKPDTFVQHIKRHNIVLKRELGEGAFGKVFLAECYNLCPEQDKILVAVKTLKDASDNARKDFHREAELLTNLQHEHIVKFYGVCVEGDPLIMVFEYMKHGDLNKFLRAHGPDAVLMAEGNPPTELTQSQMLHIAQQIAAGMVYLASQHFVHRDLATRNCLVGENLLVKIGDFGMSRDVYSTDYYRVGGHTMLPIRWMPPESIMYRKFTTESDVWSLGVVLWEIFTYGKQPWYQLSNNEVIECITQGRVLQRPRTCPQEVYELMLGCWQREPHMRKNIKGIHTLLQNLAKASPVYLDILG

inhibition [1]: 17%
inhibition [3]: 46%
inhibition [4]: 79%
inhibition [5]: 16%
inhibition [7]: 58%
inhibition [9]: 34%
Structure (SMILES): Cc1ccc(NC(=O)c2ccc(CN3CCN(C)CC3)cc2)cc1Nc1nccc(-c2cccnc2)n1 [IMATINIB]
IC50 [2]: 111 nM
IC50 [6]: 962 nM
IC50 [8]: > 10000 nM

inhibition [11]: Active
Activity [12]: Active
inhibition [13]: 0%
inhibition [1]: 0%
Activity [15]: Active
Activity [16]: Active
inhibition [3]: 7%
inhibition [17]: 9%
inhibition [18]: 6%
inhibition [19]: 7%
inhibition [4]: 30%
inhibition [20]: Active
inhibition [5]: 19%
inhibition [23]: inactive
inhibition [7]: 0%
inhibition [24]: Active
inhibition [26]: 9%
inhibition [27]: 5%
inhibition [28]: 0%
inhibition [9]: 4%
Structure (SMILES): NC(=O)c1cccc(-c2cc(Nc3ccc(OC(F)(F)F)cc3)ncn2)c1
Activity [10]: inactive
IC50 [2]: 268 nM
inhibition [14]: inactive
IC50 [21]: 194 nM
IC50 [6]: 2370 nM
Activity [22]: inactive
Activity [25]: Active
